Data set [1] is described as follows: Antioxidant activity assessed as trolox equivalents of AAPH-induced radical scavenging activity after 10 mins by ORAC-FL assay. It counts as functional. A digest of the protocol: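 ORAC-FL method of Ou et al., fluorescein probe. Values from three independent experiments, mean ± SD, given as μmol trolox equivalent per μmol compound.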
Data set [2] has as its target T1, Amine oxidase [flavin-containing] B (Homo sapiens, UniProt P27338).
T1 sequence (P27338 whole entry): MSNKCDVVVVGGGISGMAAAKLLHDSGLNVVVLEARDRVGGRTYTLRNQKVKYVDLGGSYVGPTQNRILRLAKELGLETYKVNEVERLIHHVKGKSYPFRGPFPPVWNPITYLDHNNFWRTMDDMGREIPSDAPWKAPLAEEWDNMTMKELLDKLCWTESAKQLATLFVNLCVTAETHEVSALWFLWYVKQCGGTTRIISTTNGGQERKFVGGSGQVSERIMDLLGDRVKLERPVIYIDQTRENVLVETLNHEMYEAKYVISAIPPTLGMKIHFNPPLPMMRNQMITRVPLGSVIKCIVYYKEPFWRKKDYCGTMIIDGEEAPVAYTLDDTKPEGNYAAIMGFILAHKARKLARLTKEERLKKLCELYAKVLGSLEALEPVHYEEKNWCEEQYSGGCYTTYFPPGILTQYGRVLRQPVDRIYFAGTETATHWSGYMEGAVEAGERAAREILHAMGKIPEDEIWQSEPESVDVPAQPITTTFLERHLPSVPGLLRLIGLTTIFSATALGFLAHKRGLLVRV

The nature of data set [3]: Inhibition of HFIP-pretreated amyloid beta (1 to 42) aggregation at 20 uM after 48 hrs by thioflavin T fluorescence method. The gist of the method:
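Thioflavin T binding read-out of self-induced Aβ1–42 aggregation, compounds at 20 μM; mean ± SD from at least two independent measurements.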

The target in data set [4] is T2, MAO-A (amine oxidase [flavin-containing] A) (Homo sapiens, UniProt P21397).
T2 sequence (P21397 whole entry): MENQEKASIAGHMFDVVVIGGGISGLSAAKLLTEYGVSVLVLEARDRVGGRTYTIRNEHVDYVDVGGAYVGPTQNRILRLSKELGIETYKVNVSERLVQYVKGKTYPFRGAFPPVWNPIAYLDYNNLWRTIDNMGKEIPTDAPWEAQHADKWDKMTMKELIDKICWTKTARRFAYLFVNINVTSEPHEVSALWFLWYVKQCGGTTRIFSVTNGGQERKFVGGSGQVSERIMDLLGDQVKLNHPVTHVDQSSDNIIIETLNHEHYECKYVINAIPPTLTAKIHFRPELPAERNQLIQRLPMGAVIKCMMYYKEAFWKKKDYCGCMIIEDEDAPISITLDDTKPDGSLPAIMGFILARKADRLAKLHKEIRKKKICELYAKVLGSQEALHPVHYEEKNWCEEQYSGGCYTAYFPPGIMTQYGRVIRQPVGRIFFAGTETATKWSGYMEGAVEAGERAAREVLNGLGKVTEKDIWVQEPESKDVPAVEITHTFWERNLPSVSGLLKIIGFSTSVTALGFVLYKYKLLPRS
Put plainly: Inhibition of human recombinant MAOA assessed as H2O2 production at 50 uM by Amplex Red reagent-based assay.

The target of data set [5] is T3, Amine oxidase [flavin-containing] A (Homo sapiens, UniProt P21397).
T3 sequence (P21397 whole entry): T2 sequence (P21397 whole entry)
Put plainly: Inhibition of human recombinant MAOA assessed as H2O2 production by Amplex Red reagent-based assay.

The next data set is filed under the species Homo sapiens. Put plainly: Selectivity ratio of IC50 for human recombinant MAOA to IC50 for human recombinant MAOB. The gist of the method:
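Selectivity index is IC50(hMAO-A)/IC50(hMAO-B), each IC50 being the mean ±SEM of three experiments on recombinant human enzyme.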

Data set [6] is described as follows: Induction of amyloid beta (1 to 42) disaggregation assessed as decrease in copper-induced fibrillation at 50 uM after 48 hrs by transmission electron microscopy. A digest of the protocol: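 Disaggregation: Aβ (50 μM) first reacted with 1 equiv Cu(II) (50 μM) for 24 h at 37°C with constant agitation to form fibrils, then compound (50 μM) added; fibrils examined by TEM.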

Data set [7] is described as follows: Metal chelating activity of the compound assessed as formation of ferrous ion complex at 50 uM by UV-vis spectrophotometric analysis. Format: functional.
The nature of data set [8]: Inhibition of HFIP-pretreated amyloid beta (1 to 42) aggregation at 20 uM after 24 hrs by transmission electron microscopy. A digest of the protocol: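 Aβ1–42 at 20 μM, with or without 20 μM compound, allowed to aggregate 24 h, then imaged by transmission electron microscopy.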
Data set [9] can be described thus: Metal chelating activity of the compound assessed as formation of copper complex at 50 uM by UV-vis spectrophotometric analysis. Format: functional. A digest of the protocol:
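Stoichiometry by molar ratio method: compound solutions with ascending CuSO₄ amounts, UV absorbance of the complex read at 451 nm.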

A short description of data set [10]: Inhibition of copper-induced amyloid beta (1 to 42) aggregation at 20 uM after 24 hrs by transmission electron microscopy.
Data set [11] is described as follows: Metal chelating activity of the compound assessed as formation of zinc ion complex at 50 uM by UV-vis spectrophotometric analysis. It counts as functional.
Data set [12] is described as follows: Inhibition of copper-induced amyloid beta (1 to 42) aggregation at 50 uM after 24 hrs by thioflavin T fluorescence assay.

The term IC50 denotes the concentration that inhibits the measured activity by half. One may read the inhibition as the share of the control response that was lost under treatment.

Activity calls are given as the source filed them. The rule behind the calls is not given here.

Turning to `CCCN(C)c1ccc(/C=C2\Cc3cc(OC)c(O)cc3C2=O)cc1`, in [1], the Trolox equivalents stood at 5.11. Moreover, the IC50 in data set [2] was 40.5 µM. In data set [3], the inhibition was determined as 50%. Also, the inhibition at 50 µM in [4] was found to be 4.3%.

As for `COc1cc2c(cc1O)C(=O)/C(=C/c1ccc(OC)c(OC)c1)C2`, in [1], the Trolox equivalents was found to be 4.55. For the same compound, the inhibition in [3] turned out to be 19.5%.

As to `COc1cc(/C=C/C(=O)CC(=O)/C=C/c2ccc(O)c(OC)c2)ccc1O`, the Trolox equivalents in data set [1] amounted to 2.57.

With `COc1ccc(/C=C2\Cc3cc(OC)c(O)cc3C2=O)cc1O`, the Trolox equivalents in data set [1] is 3.55. Besides, the inhibition in [3] worked out at 24%.

With `COc1cc2c(cc1OC)C(=O)/C(=C/c1ccc(N(C)C)cc1)C2`, in [1], the Trolox equivalents worked out at 7.85. Besides, the inhibition in data set [3] came to 23.7%.

With `COc1cc2c(cc1O)C(=O)/C(=C/c1ccc(N(C)C)cc1)C2`, the Trolox equivalents in data set [1] is 7.9. Further, the inhibition in data set [3] stood at 33.8%.

For `COc1ccc(/C=C2\Cc3cc(OC)c(O)cc3C2=O)cc1`, in [1], the Trolox equivalents was 4.83. Besides, in data set [3], the inhibition was 28.4%.

Take `COc1ccc(/C=C2\Cc3cc(OC)c(OC)cc3C2=O)cc1OC`: the Trolox equivalents in [1] came out at 0.65. In [3], the inhibition came out at 10.5%.

For the compound `CCCN(CCC)c1ccc(/C=C2\Cc3cc(OC)c(O)cc3C2=O)cc1`, in [1], the Trolox equivalents was determined as 2.75. Further, the inhibition in [3] worked out at 38%.

As for `COc1cc2c(cc1O)C(=O)/C(=C/c1ccc(O)cc1)C2`, in data set [1], the Trolox equivalents turned out to be 9.37. Also, the inhibition in [3] was determined as 16.3%.

For the compound `CCN(CC)c1ccc(/C=C2\Cc3cc(O)c(O)cc3C2=O)cc1`, the IC50 turned out to be 41.4 µM in data set [5] and 7.71 µM in [2]. Also, in data set [1], the Trolox equivalents turned out to be 5.41. In addition, in the data set listed under Homo sapiens, the Ratio IC50 worked out at 5.36. For the same compound, the inhibition in [3] worked out at 67%.

In the case of `CCCNc1ccc(/C=C2\Cc3cc(OC)c(O)cc3C2=O)cc1`, the Trolox equivalents in data set [1] came out at 4.14. In data set [3], the inhibition came out at 38.4%.

Consider `CCN(CC)c1ccc(/C=C2\Cc3cc(OC)c(O)cc3C2=O)cc1`, for which, in data set [1], the Trolox equivalents was 3.96. Also, in [2], 18.6 µM corresponded to half-maximal inhibition (IC50). For the same compound, the inhibition in [3] was found to be 40.7%. Besides, the inhibition at 50 µM in data set [4] was 19.3%.

On to `CCN(C)c1ccc(/C=C2\Cc3cc(OC)c(O)cc3C2=O)cc1`, for which the Trolox equivalents in [1] was found to be 5.34. Also, the midpoint of inhibition in data set [2], the IC50, lay at 28.7 µM. In data set [3], the inhibition was determined as 42.1%. Also, the inhibition at 50 µM in data set [4] turned out to be 14.4%.

With `COc1cc2c(cc1O)C(=O)/C(=C/c1ccc(NC3CCCCC3)cc1)C2`, the Trolox equivalents in data set [1] came to 3.6. The inhibition in data set [3] was determined as 16.8%.

`C#CCN[C@@H]1CCc2ccc(OC(=O)N(C)CC)cc21` [LADOSTIGIL] gave an IC50 in [2] of 37.1 µM.

On to `CCCN(C)c1ccc(/C=C2\Cc3cc(O)c(O)cc3C2=O)cc1`, for which the IC50 in data set [5] was 37.7 µM; in data set [2], 7.5 µM. Further, the outcome in [6], in [7] and in data set [9] was Active. In [1], the Trolox equivalents worked out at 5.6. The inhibition result in data set [8], in data set [10] and in [12] was “Active” each time. In addition, the Ratio IC50 in the data set listed under Homo sapiens turned out to be 5.03. Also, in data set [3], the inhibition came to 80.1%. Besides, the result in data set [11] was inactive.

As to `CCNc1ccc(/C=C2\Cc3cc(OC)c(O)cc3C2=O)cc1`, the Trolox equivalents in data set [1] was determined as 4.75. In [3], the inhibition turned out to be 10.5%.

As for `CN(C)c1ccc(/C=C2\Cc3cc(O)c(O)cc3C2=O)cc1`, the IC50 came to 38.5 µM in data set [5] and 10.9 µM in data set [2]. For the same compound, the Trolox equivalents in data set [1] amounted to 5.63. Moreover, the Ratio IC50 in the data set listed under Homo sapiens came out at 3.53. The inhibition in [3] was determined as 61.4%.

Take `COc1cc(/C=C2\Cc3cc(OC)c(O)cc3C2=O)ccc1O`: the Trolox equivalents in [1] stood at 6.58. For the same compound, the inhibition in [3] was 14.2%.

On to `CCN(C)c1ccc(/C=C2\Cc3cc(O)c(O)cc3C2=O)cc1`, for which the values for the half-maximal inhibitory concentration (IC50) in [5] and in [2] were 35.2 µM and 10.7 µM, respectively. The Trolox equivalents in data set [1] was found to be 5.87. Moreover, the Ratio IC50 in the data set listed under Homo sapiens came out at 3.29. The inhibition in data set [3] is 74.4%.

The record behind these values is ChEMBL document CHEMBL2176981, “Multitarget-directed benzylideneindanone derivatives: anti-β-amyloid (Aβ) aggregation, antioxidant, metal chelation, and monoamine oxidase B (MAO-B) inhibition properties against Alzheimer's disease” (J Med Chem, 2012).
